Reference: ChEMBL document CHEMBL1165962, “Rearranged diterpenoids from the biotransformation of ent-trachyloban-18-oic acid by Rhizopus arrhizus” (J Nat Prod, 2010)
Calls of active or inactive are those of the source. No cut-off for these calls is given here.

Key:
Bcl-2-like protein 1 = Bcl-2-like protein 1 (Homo sapiens, UniProt Q07817); test: Displacement of fluorescently-tagged BH3 peptide from Bcl-XL by fluorimetric assay
Outline: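 Fluorescence-polarization competition assay in which test compound displaces a fluorescent-tagged Bak BH3-domain peptide from Bcl-xL. Unlabeled Bak(BH3) peptide served as the positive control. Output was percent inhibition of labeled-peptide binding, or IC50 as the concentration giving 50% inhibition.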

KB [1] = test: Cytotoxicity against human KB cells; type: functional, cell-based
Outline: (§1)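 Growth inhibition measured by a previously published method in KB (oral epidermoid carcinoma) and HCT-116 (human colon carcinoma) cells. Taxotere served as the reference compound. IC50 was reported.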

HCT-116 [2] = test: Cytotoxicity against human HCT116 cells; type: functional, cell-based; outline: as §1
KB [3] = test: Cytotoxicity against human KB cells at 10 ug/mL; type: functional, cell-based
Outline: (§2)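 Single-concentration screen at 10 µg/mL in KB (oral epidermoid carcinoma) and HCT-116 (human colon carcinoma) cells, run by a previously published cytotoxicity method. Taxotere served as the reference.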

HCT-116 [4] = test: Cytotoxicity against human HCT116 cells at 10 ug/mL; type: functional, cell-based; outline: as §2

Chain of Bcl-2-like protein 1 (Q07817 whole entry): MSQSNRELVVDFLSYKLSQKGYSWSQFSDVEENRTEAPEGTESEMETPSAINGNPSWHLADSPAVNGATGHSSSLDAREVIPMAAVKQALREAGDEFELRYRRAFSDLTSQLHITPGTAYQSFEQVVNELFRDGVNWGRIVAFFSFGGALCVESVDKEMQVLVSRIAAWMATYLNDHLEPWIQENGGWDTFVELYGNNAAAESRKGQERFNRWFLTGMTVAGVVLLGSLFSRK

Compound | IC50 (Bcl-2-like protein 1; read-out: IC50) | IC50 (Bcl-2-like protein 1) | IC50 (KB [1]) | IC50 (HCT-116 [2]) | inhibition (KB [3]) | inhibition (HCT-116 [4])
C[C@]12CCC[C@@](C)(C(=O)O)[C@@H]1CC[C@]13C[C@@H](C=C[C@@H]12)[C@@](C)(O)C3 | 380 µM | – | > 31.4 µM | > 31.4 µM | inactive | inactive
C[C@]12CCC[C@@](C)(C(=O)O)[C@@H]1CC[C@]13C[C@@H]4[C@H](C[C@H]12)[C@]4(CO)C3 | 220 µM | – | > 31.4 µM | > 31.4 µM | inactive | inactive
C[C@]12CCC[C@@](C)(C(=O)O)[C@@H]1CC[C@]13C[C@@H]4[C@H](C[C@H]12)[C@]4(C)C3 | 400 µM | – | – | – | – | –
CC(=O)O[C@@]12CO[C@@H]1C[C@H](O)[C@@]1(C)C(=O)[C@H](O)C3=C(C)[C@@H](OC(=O)[C@H](O)[C@@H](NC(=O)OC(C)(C)C)c4ccccc4)C[C@@](O)([C@@H](OC(=O)c4ccccc4)[C@H]21)C3(C)C [DOCETAXEL] | – | – | 0.00015 µM | 0.0012 µM | – | –
CO[C@@]1(C)C[C@]23CC[C@@H]4[C@](C)([C@H](O)CC[C@@]4(C)C(=O)O)[C@H]2C=C[C@@H]1C3 | – | Not Active | > 28.7 µM | > 28.7 µM | inactive | inactive

More lines, main results first:

IC50 (Bcl-2-like protein 1; read-out: IC50) | IC50 (Bcl-2-like protein 1) | Compound | IC50 (KB [1]) | IC50 (HCT-116 [2]) | inhibition (KB [3]) | inhibition (HCT-116 [4])
– | Not Active | CC1=C[C@]23CC[C@@H]4[C@](C)([C@H](O)CC[C@@]4(C)C(=O)O)[C@H]2[C@H]2[C@H](C3)[C@@H]12 | > 31.6 µM | > 31.6 µM | inactive | inactive
– | Not Active | C[C@]12[C@H](O)CC[C@@](C)(C(=O)O)[C@@H]1CC[C@]13C[C@@H](C=C[C@@H]12)[C@@](C)(O)C3 | > 29.9 µM | > 29.9 µM | inactive | inactive
– | Not Active | C[C@]12C[C@]34CC[C@@H]5[C@](C)([C@H](O)CC[C@@]5(C)C(=O)O)[C@@H]3C[C@H]1[C@H]2C4 | > 31.4 µM | > 31.4 µM | inactive | inactive
